In ChEMBL document CHEMBL4765357, “Development of small-molecule inhibitors of fatty acyl-AMP and fatty acyl-CoA ligases in Mycobacterium tuberculosis” (Eur J Med Chem, 2020):
Values after ≈ are worked out from the molar mass of the structure shown.

Experiments:
[1] = system: Mycobacterium tuberculosis; assay: Antimycobacterial activity against Mycobacterium tuberculosis H37Rv ATCC 27294 assessed as inhibition of bacterial growth under GAST medium condition after 7 to 14 days by broth microdilution method; format: functional; settings: time 7-14 day
Method in brief: (§1)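 Mtb H37Rv ATCC 27294 by broth microdilution in GAST or 7H9 base with 5 g/L BSA fraction V, 0.8 g/L NaCl and 0.05% tyloxapol. Carbon source was 20 mM glycerol/10 mM glucose or 0.05 mM sodium palmitate. Compounds came from DMSO stocks with DMSO-only controls. Inoculum was 10⁴-10⁵ cells; growth was read at 7 and 14 days. MIC is the concentration giving >99% growth inhibition; runs were in triplicate.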

[2] = target: T1, Medium/long-chain-fatty-acid--CoA/3-oxocholest-4-en-26-oate--CoA ligase (Mycobacterium tuberculosis, UniProt P9WQ51); assay: Inhibition of Mycobacterium tuberculosis H37Rv FACL19 Spectra expressed in Escherichia coli BL21(DE3) cells assessed as cleavage of MEsG by spectroscopic analysis; settings: read-out: Ki(app)
T1 sequence (P9WQ51 whole entry): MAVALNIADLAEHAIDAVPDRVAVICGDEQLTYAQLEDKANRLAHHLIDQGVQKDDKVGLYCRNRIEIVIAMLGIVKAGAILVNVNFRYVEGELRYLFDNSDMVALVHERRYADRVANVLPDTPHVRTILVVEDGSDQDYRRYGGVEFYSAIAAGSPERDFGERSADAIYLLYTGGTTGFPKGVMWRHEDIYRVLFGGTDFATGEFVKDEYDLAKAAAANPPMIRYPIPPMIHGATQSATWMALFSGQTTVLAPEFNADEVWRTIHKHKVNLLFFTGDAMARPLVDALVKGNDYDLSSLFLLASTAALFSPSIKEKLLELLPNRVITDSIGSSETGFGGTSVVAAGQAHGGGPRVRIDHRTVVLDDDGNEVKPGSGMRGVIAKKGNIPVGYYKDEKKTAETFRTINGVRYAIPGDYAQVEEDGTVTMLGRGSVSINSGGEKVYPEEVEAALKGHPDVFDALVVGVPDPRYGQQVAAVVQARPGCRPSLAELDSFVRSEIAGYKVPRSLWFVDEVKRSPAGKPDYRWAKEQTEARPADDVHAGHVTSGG
Method in brief: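 FACL19 (0.167 μM) with 250 μM dodecanoic acid in a coupled MesG assay with pyrophosphatase and nucleoside phosphorylase. Buffer was 50 mM Tris·HCl pH 8.0 with 2.5 mM ATP, 5 mM MgCl₂, 0.5 mM DTT and 150 mM hydroxylamine. Apparent Ki came from a Morrison tight-binding fit.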

[3] = target: T2, Long-chain-fatty-acid--AMP ligase FadD28 (Mycobacterium tuberculosis, UniProt P9WQ59); assay: Inhibition of Mycobacterium tuberculosis H37Rv FAAL28 Spectra expressed in Escherichia coli BL21(DE3) cells assessed as cleavage of MEsG by spectroscopic analysis; settings: read-out: Ki(app)
T2 sequence (P9WQ59 whole entry): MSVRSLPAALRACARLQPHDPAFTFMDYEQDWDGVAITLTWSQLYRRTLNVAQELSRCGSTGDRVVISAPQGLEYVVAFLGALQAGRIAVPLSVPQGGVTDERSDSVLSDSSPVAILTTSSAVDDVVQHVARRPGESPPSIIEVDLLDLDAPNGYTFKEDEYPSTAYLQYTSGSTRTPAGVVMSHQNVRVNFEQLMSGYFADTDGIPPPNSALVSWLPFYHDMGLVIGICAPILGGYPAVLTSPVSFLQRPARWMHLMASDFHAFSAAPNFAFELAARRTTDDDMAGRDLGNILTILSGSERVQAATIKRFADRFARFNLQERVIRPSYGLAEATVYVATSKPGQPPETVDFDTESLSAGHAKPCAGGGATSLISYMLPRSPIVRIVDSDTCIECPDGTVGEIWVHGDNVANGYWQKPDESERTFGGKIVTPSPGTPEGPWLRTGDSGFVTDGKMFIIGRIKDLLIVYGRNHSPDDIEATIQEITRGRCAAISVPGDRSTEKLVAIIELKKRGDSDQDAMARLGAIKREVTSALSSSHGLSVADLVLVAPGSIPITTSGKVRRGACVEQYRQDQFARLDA
Method in brief: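 Coupled continuous assay with pyrophosphatase (0.04 U) and nucleoside phosphorylase (0.1 U), using 0.45 μM FAAL28 and 33 μM tetradecanoic acid. Buffer was 50 mM Tris·HCl pH 8.0 with 2.5 mM ATP, 5 mM MgCl₂, 0.5 mM DTT, 150 mM hydroxylamine and 0.2 mM MesG. Apparent Ki came from a Morrison equation fit.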

[4] = system: Mycobacterium tuberculosis; assay: Antimycobacterial activity against Mycobacterium tuberculosis H37Rv ATCC 27294 assessed as inhibition of bacterial growth under 7H9 medium condition after 7 to 14 days by broth microdilution method; format: functional; settings: time 7-14 day; method in brief: as §1
[5] = system: Mycobacterium tuberculosis; assay: Antimycobacterial activity against Mycobacterium tuberculosis H37Rv ATCC 27294 assessed as inhibition of bacterial growth under 7H9 medium condition after 7 to 14 days in presence of palmitate by broth microdilution method; format: functional; settings: time 7-14 day; method in brief: as §1
Vero = assay: Cytotoxicity against African green monkey Vero cells assessed as reduction in cell viability after 72 hrs by MTT assay; format: cell-based; settings: Chlorocebus sabaeus
Method in brief: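 Vero cells were seeded at (2.5–5.0) × 10⁴ per well in MEM with 5% FBS and penicillin/streptomycin. Compounds were added from 20 mM DMSO stocks to a final 100 μM. Controls were 0.5% and 50% DMSO, all in triplicate. After 72 h at 37 °C in 5% CO₂, cells got 1 mg/mL MTT for 3 h. Formazan was dissolved in isopropanol and read at 570/650 nm, with viability expressed relative to DMSO control.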

Compound | MIC [1] | Ki [2] | Ki [3] | MIC [4] | MIC [5] | IC50 (Vero)
Nc1ncnc2c1ncn2[C@@H]1O[C@H](COS(=O)(=O)NC(=O)CCCCCCCCCCOc2cccc(Cl)c2)[C@@H](O)[C@H]1O | 25 µM (≈ 16 µg/mL) | 26.4 µM | 0.5 µM | – | – | –
Nc1ncnc2c1ncn2[C@@H]1O[C@H](CNS(=O)(=O)NC(=O)CCCCCCCCCCOc2ccccc2)[C@@H](O)[C@H]1O | 1.56 µM (≈ 0.945 µg/mL) | > 100 µM | 3.1 µM | – | – | –
CCCCCC(=O)NS(=O)(=O)OC[C@H]1O[C@@H](n2cnc3c(N)ncnc32)[C@H](O)[C@@H]1O | 100 µM (≈ 44.4 µg/mL) | > 100 µM | > 100 µM | > 100 µM | > 100 µM | 48.6 µM
CCCCCCCCCCCCCCCCCCCC(=O)NS(=O)(=O)OC[C@H]1O[C@@H](n2cnc3c(N)ncnc32)[C@H](O)[C@@H]1O | > 100 µM | – | – | > 100 µM | > 100 µM | 0.1 µM
COc1cccc(OCCCCCCCCCCC(=O)NS(=O)(=O)OC[C@H]2O[C@@H](n3cnc4c(N)ncnc43)[C@H](O)[C@@H]2O)c1 | 25 µM (≈ 15.9 µg/mL) | > 100 µM | 1.7 µM | – | – | –
Nc1ncnc2c1ncn2[C@@H]1O[C@H](COS(=O)(=O)NC(=O)CCCCCCCCCCSc2ccccc2)[C@@H](O)[C@H]1O | > 50 µM | 41.6 µM | 6.3 µM | – | – | –
Nc1ncnc2c1ncn2[C@@H]1O[C@H](COS(=O)(=O)NC(=O)CCCCCCCCCCOc2cccc(C(F)(F)F)c2)[C@@H](O)[C@H]1O | 25 µM (≈ 16.9 µg/mL) | 13.5 µM | 4.4 µM | – | – | –
Nc1ncnc2c1ncn2[C@@H]1O[C@H](COS(=O)(=O)NC(=O)CCCCCCCCCCOc2cccc3ccccc23)[C@@H](O)[C@H]1O | > 50 µM | 9.64 µM | 25.2 µM | – | – | –
Nc1ncnc2c1ncn2[C@@H]1O[C@H](COS(=O)(=O)NC(=O)CCCCCCCCCCCOc2ccccc2)[C@@H](O)[C@H]1O | 12.5 µM (≈ 7.76 µg/mL) | > 100 µM | 2.6 µM | – | – | –
Nc1ncnc2c1ncn2[C@@H]1O[C@H](COS(=O)(=O)NC(=O)CCCCCCCCCCOc2ccc(Br)cc2)[C@@H](O)[C@H]1O | > 50 µM | 10.4 µM | 4 µM | – | – | –
CCCCCCCC(=O)NS(=O)(=O)OC[C@H]1O[C@@H](n2cnc3c(N)ncnc32)[C@H](O)[C@@H]1O | 12.5 µM (≈ 5.91 µg/mL) | > 100 µM | > 100 µM | 100 µM (≈ 47.3 µg/mL) | > 100 µM | 6 µM
Nc1ncnc2c1ncn2[C@@H]1O[C@H](COS(=O)(=O)NC(=O)CCCCCCCCCCOc2ccc3ccccc3c2)[C@@H](O)[C@H]1O | > 50 µM | 20.4 µM | 1.88 µM | – | – | –
Nc1ncnc2c1ncn2[C@@H]1O[C@H](COS(=O)(=O)NC(=O)CCCCCCCCCCOc2ccc(Cl)cc2)[C@@H](O)[C@H]1O | 6.25 µM (≈ 4.01 µg/mL) | 13.7 µM | 2.2 µM | – | – | –
CCCCCCCCCCCCCCCCCC(=O)NS(=O)(=O)OC[C@H]1O[C@@H](n2cnc3c(N)ncnc32)[C@H](O)[C@@H]1O | 100 µM (≈ 61.3 µg/mL) | 2.4 µM | 0.5 µM | 100 µM (≈ 61.3 µg/mL) | > 100 µM | 0.1 µM
Nc1ncnc2c1ncn2[C@@H]1O[C@H](COS(=O)(=O)NC(=O)CCCCCCCCCCNc2ccccc2)[C@@H](O)[C@H]1O | 12.5 µM (≈ 7.57 µg/mL) | 63.4 µM | 7.3 µM | – | – | –
COc1ccc(OCCCCCCCCCCC(=O)NS(=O)(=O)OC[C@H]2O[C@@H](n3cnc4c(N)ncnc43)[C@H](O)[C@@H]2O)cc1 | > 50 µM | > 100 µM | 6.6 µM | – | – | –

Compound | MIC [1] | Ki [2] | Ki [3] | MIC [4] | MIC [5] | IC50 (Vero)
Nc1ncnc2c1ncn2[C@@H]1O[C@H](COS(=O)(=O)NC(=O)CCCCCCCCCCOc2cccc(F)c2)[C@@H](O)[C@H]1O | 25 µM (≈ 15.6 µg/mL) | 7.3 µM | 1.6 µM | – | – | –
Nc1ncnc2c1ncn2[C@@H]1O[C@H](COS(=O)(=O)NC(=O)CCCCCCCCCCOc2ccccc2C(F)(F)F)[C@@H](O)[C@H]1O | > 50 µM | 28.5 µM | 1.3 µM | – | – | –
CCCCCCCCCCCCCC(=O)NS(=O)(=O)OC[C@H]1O[C@@H](n2cnc3c(N)ncnc32)[C@H](O)[C@@H]1O | 0.39 µM (≈ 0.217 µg/mL) | 10 µM | 1.4 µM | 50 µM (≈ 27.8 µg/mL) | 100 µM | 0.9 µM
Nc1ncnc2c1ncn2[C@@H]1O[C@H](CNS(=O)(=O)OCCCCCCCCCCCOc2ccccc2)[C@@H](O)[C@H]1O | > 50 µM | > 100 µM | > 100 µM | – | – | –
CCCCCCCCCCCCCCCC(=O)NS(=O)(=O)OC[C@H]1O[C@@H](n2cnc3c(N)ncnc32)[C@H](O)[C@@H]1O | 6.25 µM (≈ 3.65 µg/mL) | – | 1 µM | 100 µM (≈ 58.5 µg/mL) | > 100 µM | 0.3 µM
Nc1ncnc2c1ncn2[C@@H]1O[C@H](COS(=O)(=O)NC(=O)CCCCCCCCCCOc2ccccc2Cl)[C@@H](O)[C@H]1O | > 50 µM | > 100 µM | 3.6 µM | – | – | –
Nc1ncnc2c1ncn2[C@@H]1O[C@H](COS(=O)(=O)NCCCCCCCCCCCOc2ccccc2)[C@@H](O)[C@H]1O | > 50 µM | > 100 µM | > 100 µM | – | – | –
Nc1ncnc2c1ncn2[C@@H]1O[C@H](COS(=O)(=O)NC(=O)CCCCCCCCCCOc2ccc(F)cc2)[C@@H](O)[C@H]1O | 12.5 µM (≈ 7.81 µg/mL) | 11.4 µM | 0.3 µM | – | – | –
Nc1ncnc2c1ncn2[C@@H]1O[C@H](COS(=O)(=O)NC(=O)CCCCCCCCCCOc2ccccc2F)[C@@H](O)[C@H]1O | > 50 µM | > 100 µM | 1.5 µM | – | – | –
Nc1ncnc2c1ncn2[C@@H]1O[C@H](COS(=O)(=O)NC(=O)CCCCCCCCCCOc2ccc(C(F)(F)F)cc2)[C@@H](O)[C@H]1O | 25 µM (≈ 16.9 µg/mL) | 34.4 µM | 15.6 µM | – | – | –
COc1ccccc1OCCCCCCCCCCC(=O)NS(=O)(=O)OC[C@H]1O[C@@H](n2cnc3c(N)ncnc32)[C@H](O)[C@@H]1O | > 50 µM | > 100 µM | > 100 µM | – | – | –
CCCC(=O)NS(=O)(=O)OC[C@H]1O[C@@H](n2cnc3c(N)ncnc32)[C@H](O)[C@@H]1O | > 100 µM | > 100 µM | > 100 µM | > 100 µM | > 100 µM | 81.4 µM
C#CCCCCCCCCC(=O)NS(=O)(=O)OC[C@H]1O[C@@H](n2cnc3c(N)ncnc32)[C@H](O)[C@@H]1O | 1.56 µM (≈ 0.796 µg/mL) | > 100 µM | > 100 µM | 50 µM (≈ 25.5 µg/mL) | 50 µM | 9.7 µM
Nc1ncnc2c1ncn2[C@@H]1O[C@H](COS(=O)(=O)NC(=O)CCCCCCCCCOc2ccccc2)[C@@H](O)[C@H]1O | 50 µM (≈ 29.6 µg/mL) | > 100 µM | 6.7 µM | – | – | –
CCCCCCCCCC(=O)NS(=O)(=O)OC[C@H]1O[C@@H](n2cnc3c(N)ncnc32)[C@H](O)[C@@H]1O | 1.56 µM (≈ 0.781 µg/mL) | > 100 µM | 88 µM | 100 µM (≈ 50.1 µg/mL) | > 100 µM | 10.1 µM
